How the values were obtained:
[1] = Hepatotoxicity in BALB/c mouse assessed as effect on serum AST level at 50 to 100 mg/kg, ig administered for 14 days; assay type: toxicity, organism-based; details: in vivo, po, 336 h, dose 50-100 mg/kg, time 14 day
Method in brief: (§1)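 BALB/c mice, 10 per group, gavaged daily for 14 days at 50 or 100 mg/kg; blank control group included. Hair, behaviour and neurological signs (fremitus, convulsion, spasm, gait disturbance) were observed. At day 14, mice were weighed and given routine blood tests and serum biochemistry (ALT, AST, urea, creatinine; n = 10). Liver and kidney were examined on paraffin-embedded histology sections.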

[2] = Permeability across apical to basolateral side in human Caco-2 cells assessed as […] yellow leakage at 10 uM incubated for 2 hrs LC-MS/MS analysis; assay type: ADME, cell-based; details: caco-2, 2 h
Method in brief: (§2)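 Caco-2 monolayers, apical to basolateral direction. Plates preincubated 30 min at 37 °C, then exposed to 10 µM compound for 2 h at 37 °C without shaking. Donor and receiver samples were quenched, centrifuged and measured by LC/MS/MS, in duplicate. Papp calculated from receiver concentration, area and time. Monolayer integrity checked by TEER and by Lucifer yellow leakage (30 min, 37 °C, ex 485/em 530 nm).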

[3] = Initial concentration in Sprague-Dawley rat at 2 mg/kg, iv by LC-MS/MS analysis; assay type: ADME, organism-based; details: in vivo
Method in brief: (§3)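 SD rats dosed iv or intragastrically. Plasma (50 µL) was mixed with diclofenac internal standard (50 ng/mL, 300 µL), vortexed, centrifuged at 4 °C, and the supernatant analysed by LC/MS/MS against spiked standard and QC curves. Noncompartmental parameters calculated; mean ± SD, n = 3 (bioavailability excepted).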

[4] = Permeability across apical to basolateral side in human Caco-2 cells assessed as transepithelial electrical resistance at 10 uM incubated for 2 hrs LC-MS/MS analysis; assay type: ADME, cell-based; details: caco-2, 2 h; method in brief: as §2
[5] = Toxicity in BALB/c mouse assessed as hepatocyte nucleus mitosis at 50 to 100 mg/kg, ig administered for 14 days; assay type: organism-based; details: in vivo, po, 336 h, dose 50-100 mg/kg, time 14 day; method in brief: as §1
[6] = AUC (0 to t) in Sprague-Dawley rat at 2 mg/kg, iv by LC-MS/MS analysis; assay type: ADME, organism-based; set-up: dose 2 mg/kg; details: in vivo
Method in brief: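 The acid metabolite of the parent ester was dosed directly to Sprague-Dawley rats, iv or intragastrically (n=3). Plasma (50 µL) was spiked with 5 µL DMSO, extracted with 300 µL acetonitrile containing 50 ng/mL diclofenac internal standard, then vortexed and centrifuged at 4 °C. Supernatant was quantified by LC/MS/MS against plasma calibration standards and QCs. AUC came from noncompartmental analysis.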

[7] = Toxicity in BALB/c mouse assessed as hepatocyte necrotic foci at 50 to 100 mg/kg, ig administered for 14 days; assay type: organism-based; details: in vivo, po, 336 h, dose 50-100 mg/kg, time 14 day; method in brief: as §1
[8] = biological target: Cytochrome P450 2D6 (Homo sapiens, UniProt P10635); assay: Inhibition of CYP2D6 in human liver microsomes using dextromethorphan as substrate incubated for 5 mins followed by NADPH addition and measured after 20 mins by LC-MS/MS analysis
Cytochrome P450 2D6, sequence (P10635 whole entry): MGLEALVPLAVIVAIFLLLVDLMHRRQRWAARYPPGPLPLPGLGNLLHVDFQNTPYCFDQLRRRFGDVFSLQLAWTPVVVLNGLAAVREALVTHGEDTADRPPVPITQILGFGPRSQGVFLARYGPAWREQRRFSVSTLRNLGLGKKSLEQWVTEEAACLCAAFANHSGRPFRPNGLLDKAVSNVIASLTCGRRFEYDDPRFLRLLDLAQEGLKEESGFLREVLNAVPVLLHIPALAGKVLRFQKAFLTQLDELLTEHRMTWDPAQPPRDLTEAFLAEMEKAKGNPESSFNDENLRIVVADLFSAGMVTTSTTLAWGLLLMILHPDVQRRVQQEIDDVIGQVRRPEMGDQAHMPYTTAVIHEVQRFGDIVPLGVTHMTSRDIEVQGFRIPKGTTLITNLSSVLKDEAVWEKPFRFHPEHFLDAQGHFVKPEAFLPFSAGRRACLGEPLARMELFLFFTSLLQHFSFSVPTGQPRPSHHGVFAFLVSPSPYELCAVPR

[9] = MRT in Sprague-Dawley rat at 2 mg/kg, iv by LC-MS/MS analysis; assay type: ADME, organism-based; details: in vivo; method in brief: as §3
[10] = biological target: Cytochrome P450 3A4 (Homo sapiens, UniProt P08684); assay: Inhibition of CYP3A4 in human liver microsomes using midazolam as substrate incubated for 5 mins followed by NADPH addition and measured after 20 mins by LC-MS/MS analysis; assay type: ADME
Cytochrome P450 3A4, sequence (P08684 whole entry, canonical isoform): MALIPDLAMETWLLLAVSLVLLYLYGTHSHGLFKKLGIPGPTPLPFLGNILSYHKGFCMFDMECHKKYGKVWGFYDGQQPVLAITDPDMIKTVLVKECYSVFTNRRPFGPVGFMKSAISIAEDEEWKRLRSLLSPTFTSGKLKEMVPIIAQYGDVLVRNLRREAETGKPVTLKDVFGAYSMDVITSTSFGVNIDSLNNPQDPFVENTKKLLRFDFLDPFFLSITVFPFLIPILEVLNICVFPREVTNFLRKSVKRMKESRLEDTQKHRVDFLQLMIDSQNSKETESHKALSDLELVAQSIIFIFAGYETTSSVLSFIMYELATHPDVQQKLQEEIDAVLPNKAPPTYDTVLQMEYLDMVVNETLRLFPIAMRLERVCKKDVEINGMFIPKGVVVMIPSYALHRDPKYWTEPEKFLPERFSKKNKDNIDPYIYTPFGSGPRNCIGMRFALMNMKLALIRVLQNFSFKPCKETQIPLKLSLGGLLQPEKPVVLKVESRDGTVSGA
Method in brief: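 Human liver microsomes at 0.2 mg/mL mixed with probe substrates, preincubated 5 min at 37 °C. Reaction started with NADPH and run 20 min at 37 °C in a shaking bath. Quenched, held at -20 °C for 1 h, centrifuged, and the supernatant analysed by LC/MS/MS. Assay validated with specific inhibitors for each isoform.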

[11] = in vitro; details: human, liver microsomes
[12] = Toxicity in BALB/c mouse assessed as effect on hair at 50 to 100 mg/kg, ig administered for 14 days; assay type: organism-based; details: in vivo, po, 336 h, dose 50-100 mg/kg, time 14 day; method in brief: as §1
[13] = Toxicity in BALB/c mouse assessed as gait disturbance at 50 to 100 mg/kg, ig administered for 14 days; assay type: organism-based; details: in vivo, po, 336 h, dose 50-100 mg/kg, time 14 day; method in brief: as §1
[14] = Cmax in Sprague-Dawley rat at 10 mg/kg, po by LC-MS/MS analysis; assay type: ADME, organism-based; set-up: route oral, dose 10 mg/kg; details: in vivo; method in brief: as §3
[15] = Toxicity in BALB/c mouse assessed as effect on body weight at 50 to 100 mg/kg, ig administered for 14 days; assay type: organism-based; details: in vivo, po, 336 h, dose 50-100 mg/kg, time 14 day; method in brief: as §1

COc1ccc2cc(C(=O)NCCN(C)C)oc2c1.CS(=O)(=O)O
Activity [1]: Non-Toxic
Activity [2]: 0.158%
C0 [3]: 17.2 ng/mL
Activity [4]: 341 Ω·cm²
Activity [5]: Toxic
AUC(0-t) [6]: 59.5 ng·h/mL
Activity [7]: Toxic
IC50 [8]: 7.84 µM
MRT [9]: 2.85 h
IC50 [10]: > 10 µM
half-life at 0.5 h, 100 µM [11]: 1.72 h
Activity [12]: Non-Toxic
Activity [13]: Non-Toxic
Cmax [14]: 54.2 ng/mL
Activity [15]: Non-Toxic
